MrgX1 antag: blocks BAM8-22 activation of human MrgX1 receptor; Q96LB2; MRGX1-HEK293 calcium flux, Fluo-4, BAM8-22 antagonism; active compounds read low; B-score at 10 µM; hit rate 1.3% among 310,000; AID 588676;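 active means calcium-response B-score plate-corrected more than 3 library SD below zero, starting fluorescence within 5 deviations, no agonist response on first addition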;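 further: peak minus trough fluorescence over baseline after final BAM8-22 challenge near maximal dose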
Target sequence (Q96LB2 whole entry, looked up): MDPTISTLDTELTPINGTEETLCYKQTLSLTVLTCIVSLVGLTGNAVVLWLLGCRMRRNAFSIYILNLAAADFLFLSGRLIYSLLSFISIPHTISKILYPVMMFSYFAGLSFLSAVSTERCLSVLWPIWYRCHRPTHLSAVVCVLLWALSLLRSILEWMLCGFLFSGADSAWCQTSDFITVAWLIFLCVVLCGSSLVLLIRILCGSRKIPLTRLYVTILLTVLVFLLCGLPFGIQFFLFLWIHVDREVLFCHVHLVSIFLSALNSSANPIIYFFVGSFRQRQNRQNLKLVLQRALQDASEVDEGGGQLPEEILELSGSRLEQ
MrgX1 allo act: allosterically activates human MrgX1 receptor signaling. MrgX1-HEK293, Fluo-4 calcium flux, FDSS; active compounds read high. B-score at 10 µM. hit rate 0.63% among 310,000. AID 588675;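 active means plate-corrected calcium response at least 3 library SD above typical, normal starting fluorescence, not activating the receptor alone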;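 further: compound read alongside a low EC10 to EC30 dose of BAM8-22 agonist; peak minus trough fluorescence over baseline measured at the second addition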
RGS4 inh: inhibitors of human RGS4; HEK293 M3R/RGS4 inducible, Fluo-4 calcium flux; active compounds read high; triggered by carbachol at its EC20; B-score at 10 µM; hit rate 0.45% among 310,000;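 active means B-score, a plate-corrected calcium signal, over three deviations above library mean, with baseline fluorescence within five deviations of library mean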;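 further: RGS4 expression induced by doxycycline in cells with stable M3 receptor; B-score is computed from the integrated fluorescence ratio over baseline after carbachol; higher B-score means a larger calcium signal and so more RGS4 inhibition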
Target sequence (P49798 whole entry, looked up): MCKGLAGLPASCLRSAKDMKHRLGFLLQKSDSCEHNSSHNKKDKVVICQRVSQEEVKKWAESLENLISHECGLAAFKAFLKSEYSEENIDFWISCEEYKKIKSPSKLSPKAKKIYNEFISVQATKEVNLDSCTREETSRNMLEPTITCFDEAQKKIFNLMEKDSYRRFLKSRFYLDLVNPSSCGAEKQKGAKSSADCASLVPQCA
RGS4 pot: RGS4 potentiation or activation. hit rate 0.92% among 310,000. B-score at 10 µM. HEK293 M3R/inducible RGS4, carbachol calcium flux Fluo4; active compounds read low;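 active means B-score of the integrated calcium signal more than 4 SD below the library mean, with starting fluorescence not abnormally high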;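 further: negative B-score means reduced calcium response which marks RGS4 activation or potentiation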
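Assay system: HEK293 FlpIn-TREx cells, stable M3R, doxycycline-inducible RGS4 / Probe or stimulus: carbachol, ECmax concentration / Times: overnight RGS4 induction, 30 min dye load 37 °C, 20 min compound RT / Signal: kinetic calcium fluorescence imaging with Fluo4-AM dye, 2 µM / Measure: Agonist-evoked peak-minus-minimum fluorescence over baseline, integrated ratio, B score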
MrgX1 agonist: human MrgX1 receptor agonism, primary screen; Q96LB2; MrgX1-HEK293 cells, Fluo-4 calcium fluorescence, agonist mode; active compounds read high; B-score at 10 µM; hit rate 0.44% among 310,000; AID 588627;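 active means calcium response B-score plate-corrected fluorescence ratio at least 3 library SD, with starting fluorescence B-score inside 5 SD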
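Material: MrgX1-expressing HEK293 cells / Dosing: compound as first of three additions / Incubation: overnight seeding, then 1 h dark dye loading / Signal: Fluo-4 NW calcium fluorescence / Evaluation: B-scored fluorescence response ratio / Benchmarks: positive and negative control wells on each plate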
MrgX1 ant reconf: human MrgX1 receptor antagonism, re-confirmation screen. shares compounds with MrgX1 antag. MrgX1-HEK293, BAM8-22 calcium flux, Fluo-4; active compounds read low. remaining BAM8-22 calcium response % of control (active compounds read low), % at 10 µM. hit rate 19% among 2,300;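 active means remaining agonist calcium response no higher than 100% minus 3 SD of agonist-only control wells, with starting fluorescence near control levels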;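 further: agonist BAM8-22 given at a near maximal EC90 to ECmax level; peak minus minimum fluorescence divided by baseline after agonist addition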
HEK293 Ca flux: activity in parental HEK293 cells lacking MrgX1. shares compounds with MrgX1 antag. Fluo-4 calcium fluorescence, FDSS. fluorescence ratio F(max-min)/F0 at 10 µM. hit rate 2% among 4,000;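 active means duplicate-averaged calcium fluorescence ratio at least three times the standard deviation of buffer wells, a nonspecific response in parental cells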
HEK293 Ca counter: counter-screen for MrgX1 allosteric activators: effect in parental HEK293 cells | shares compounds with MrgX1 antag | parental HEK293 calcium flux, Fluo-4 fluorescence ratio; active compounds read high | fluorescence ratio F(max-min)/F0 at 10 µM | hit rate 0.4% among 4,000 | AID 624114;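 active means calcium fluorescence ratio, averaged over duplicates, at least 3 SD of the buffer-well ratio, meaning a nonspecific response in receptor-free cells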;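 further: untransfected parental HEK293 lacking MrgX1 used as counterscreen for MrgX1 allosteric activators; fluorescence change taken during the second addition on a kinetic imager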
HEK293 Ca cntr2: activity in parental HEK293 cells lacking MrgX1 receptor; shares compounds with MrgX1 antag; Fluo-4 calcium fluorescence (FDSS); active compounds read high; fluorescence ratio F(max-min)/F0 at 10 µM; hit rate 8.7% among 4,000;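 active means calcium fluorescence ratio at least three times the spread of buffer wells, meaning a non-specific response in parental cells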
Each line names hits and unclear results; the compound was inactive in the other large screens (follow-up assays come after a bar, where shown). In the library only some 3.5% were active in any assay of this set; here they are far more common.

CCn1c(C)c(C(C)=O)c(N2CCN(c3ccccc3)CC2)nc1=S	MrgX1 antag -8.89 | MrgX1 ant reconf inactive | HEK293 Ca flux inactive | HEK293 Ca counter inactive | HEK293 Ca cntr2 inactive
Cc1cccc(-n2nnc(C(=O)NCc3ccccc3)c2N)c1	MrgX1 antag -8.4 | MrgX1 ant reconf inactive | HEK293 Ca flux inactive | HEK293 Ca counter inactive | HEK293 Ca cntr2 inactive
CC(=O)Nc1ccc(S(=O)(=O)Nc2nc3nc(-c4ccccc4)cc(-c4ccccc4)n3n2)cc1	MrgX1 antag -6.38 | MrgX1 ant reconf 81.4% | HEK293 Ca flux inactive | HEK293 Ca counter inactive | HEK293 Ca cntr2 inactive
O=C(O)c1ccc(CNCc2ccc(Cl)cc2Cl)cc1	MrgX1 antag -5 | MrgX1 ant reconf inactive | HEK293 Ca flux inactive | HEK293 Ca counter inactive | HEK293 Ca cntr2 inactive
Cn1c(=O)[nH]c(=O)c2c1nc(SCC(=O)O)n2CCCc1ccccc1	MrgX1 antag -6.86 | MrgX1 ant reconf 83.8% | HEK293 Ca flux inactive | HEK293 Ca counter inactive | HEK293 Ca cntr2 inactive
Cc1cccc(NC(=O)c2ccccc2NC(=O)C2CCCCC2)c1C	MrgX1 antag -4.97 | MrgX1 ant reconf inactive | HEK293 Ca flux inactive | HEK293 Ca counter inactive | HEK293 Ca cntr2 inactive
CON(C)c1nc(OCCNC(=O)OCc2ccc(Cl)cc2Cl)nc(N(C)C)n1	none
Cc1ccc2[nH]c(-c3cccc(F)c3)cc(=O)c2c1	MrgX1 antag -4.6 | MrgX1 ant reconf inactive | HEK293 Ca flux inactive | HEK293 Ca counter inactive | HEK293 Ca cntr2 inactive
C=CC[N+]1(CC#Cc2ccccc2)CCCC1	none
O=C(c1ccco1)N1CCN(C(=O)N2CCCCC2)CC1	none
Cc1ccc(Cl)cc1N(CC(=O)NC1CCCC1)C(=O)c1csnn1	none
Cc1cc(NC(=O)c2cccnc2)ccc1Br	MrgX1 antag -7.47 | MrgX1 ant reconf inactive | HEK293 Ca flux inactive | HEK293 Ca counter inactive | HEK293 Ca cntr2 inactive
O=C(c1ccc2oc(CCc3ccccc3)nc2c1)N1CCC(O)CC1	none
NC1=NC(c2ccccc2Cl)n2c(nc3ccccc32)N1 (stereo not drawn)	MrgX1 antag -8.63 | MrgX1 ant reconf inactive | HEK293 Ca flux inactive | HEK293 Ca counter inactive | HEK293 Ca cntr2 inactive
O=C(CC1C(=O)NCCN1Cc1ccccc1C(F)(F)F)NCCN1CCCCC1=O (stereo not drawn)	none
O=C(Nc1ccccc1)c1ccccc1NC(=O)C1CCCCC1	none
COc1ccc(N2C(=O)CC(Sc3nc4ccccc4s3)C2=O)cc1 (stereo not drawn)	none
CCCc1cc(=O)n2[nH]c(NCc3cccs3)nc2n1	MrgX1 antag -10.5 | MrgX1 ant reconf inactive | HEK293 Ca flux inactive | HEK293 Ca counter inactive | HEK293 Ca cntr2 inactive
CCC(=O)N(Cc1cc2cccc(C)c2[nH]c1=O)c1ccccc1OC	MrgX1 antag -5.29 | MrgX1 ant reconf inactive | HEK293 Ca flux inactive | HEK293 Ca counter inactive | HEK293 Ca cntr2 inactive
COc1ccc(C(=O)CSc2nnc(CNC(=O)c3ccco3)n2C)cc1	none
COCc1ccc(C(=O)N(C)CC2CCCN(CCc3ccc(Cl)cc3)C2)o1 (stereo not drawn)	none
COc1ccc(C(=O)NC(C)c2ccc(-n3ccnc3)cc2)c(OC)c1 (stereo not drawn)	MrgX1 antag -10 | MrgX1 ant reconf inactive | HEK293 Ca flux inactive | HEK293 Ca counter inactive | HEK293 Ca cntr2 inactive
O=C(NNC(=O)c1ccc(Oc2ccc(C3SCCS3)cc2)o1)c1ccc(Cl)cc1	none

Compound activity as filed in PubChem BioAssay.
